In publication PMC8853703 (Chemical research in toxicology, 2021):

Key:
Type in all cases: cell-based, porcine
[1] = test system: LLC-PK1 cells; assay: MitoSOX Red mitochondrial superoxide detection assay; details: CDDP 20 μM alone, 24 h
How it was run: (§1)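 LLC-PK1 cells (M199, 10% FBS, 1% PS; 37 °C, 5% CO2) were seeded at 1×10^4 cells/well overnight. Probe loading was 5 μM CM-H2DCFDA for 30 min (general ROS) or 2.5 μM MitoSOX Red for 10 min (mitochondrial superoxide), then 3 PBS washes. […] After PBS washes, fluorescence was read in PBS at Ex/Em 485/535 nm (DCF) or 510/580 nm (MitoSOX). Three independent experiments.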

[2] = test system: LLC-PK1 cells; assay: JC-10 mitochondrial transmembrane potential assay; details: for effect of cisplatin on ΔΨm: CDDP 20 μM alone
[3] = test system: caspase-3; assay: Caspase-3 activity assay; details: CDDP 20 μM alone, 24 h
[4] = test system: LLC-PK1 cells; assay: CM-H2DCFDA general reactive oxygen species quantitation assay; details: CDDP 20 μM alone, 24 h
How it was run: as §1

[5] = test system: caspase-9; assay: Caspase-9 activity assay; details: CDDP 20 μM alone, 24 h
How it was run: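 Supernatant was mixed 1:1 with HEPES pH 7.4 caspase buffer (CHAPS, glycerol, EDTA, 10 mM DTT) holding 100 μM Ac-LEHD-pNA. Incubation was 90 min at 37 °C, read as absorbance at 400 nm, with activity normalised to BCA total protein.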

## N.N.[Cl][Pt][Cl] [cisplatin, cis-Diamminedichloroplatinum (II), reference compound]
[1]
  effect of cisplatin on O2•− generated in mitochondria: increased
[2]; 6 h
  effect of cisplatin on ΔΨm: not significantly affected
[2]; 24 h
  effect of cisplatin on ΔΨm: substantial loss of the ΔΨm
[2]; 48 h
  effect of cisplatin on ΔΨm: nearly complete gradient collapse
[3]
  effect of cisplatin on caspase-3 activity: greatly elevated
[4]
  effect of cisplatin on general ROS: increased
[5]
  effect of cisplatin on caspase-9 activity: greatly elevated

## N#CC(C#N)=NNc1ccc(OC(F)(F)F)cc1 [FCCP, Carbonyl cyanide-p-trifluoromethoxyphenylhydrazone]
[2]; FCCP 10 μM
  ΔΨm with positive control: depolarized ΔΨm
